# ChEMBL document CHEMBL1150225, “Cytotoxic cholestane glycosides from the bulbs of Ornithogalum saundersiae” (J Nat Prod, 2001)
# Test system: HL-60
# Assay: Cytotoxicity against human HL60 cells after 72 hrs by MTT assay
# Format: functional, cell-based
# Conditions: HL-60, 72 h
# Procedure, shortened: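 HL-60 leukemia cells kept in RPMI 1640 with 10% fetal bovine serum, L-glutamine, 100 units/mL penicillin and 100 μg/mL streptomycin. Cells at 3 × 10^4 cells/mL exposed continuously to compound for 72 h. Growth read by MTT reduction. IC50 (50% inhibition) calculated from each compound's dose–response curve.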
row,Structure (SMILES),IC50
1,CC(C)CCC(O)[C@@H](C)[C@@]1(O)[C@@H](O[C@@H]2OC[C@H](O)[C@H](O[C@@H]3OC[C@@H](O)[C@H](O)[C@H]3O)[C@H]2O)C[C@H]2[C@@H]3CC=C4C[C@@H](O)CC[C@]4(C)[C@H]3CC[C@@]21C (some centres not stated),8.3 µM
2,CC(C)CCC(=O)[C@@H](C)[C@@]1(O)[C@@H](O[C@@H]2OC[C@H](O)[C@H](O[C@@H]3OC[C@@H](O[C@@H]4O[C@H](CO)[C@@H](O)[C@H](O)[C@H]4O)[C@H](O)[C@H]3O)[C@H]2O)C[C@H]2[C@@H]3CC=C4C[C@@H](O)CC[C@]4(C)[C@H]3CC[C@@]21C,> 10 µM
